# Published values of several laboratories.
# Target: cAMP-dependent protein kinase catalytic subunit beta (PRKACB, Homo sapiens, UniProt P22694)
Structure (SMILES),observed,mode,technique,concentration,endpoint,result
Nc1ncnc2occ(-c3ccc(NC(=O)Nc4cc(C(F)(F)F)ccc4F)cc3)c12,enzyme activity,inhibitor,,20 µM,remaining activity,22%
O=C(Nc1cccnn1)N1CCC(=Cc2cccc(Oc3ccc(C(F)(F)F)cn3)c2)CC1,cell-free assay,,competition with immobilised ligand,1 µM,remaining binding,100%
COc1cc(Cl)c(C(=O)N[C@@H](CN[C@H]2CC[C@@H](N)CC2)Cc2ccc(C#N)cc2)cc1-c1ccc(CN[C@H](C)c2ccc(C)cc2)o1,enzyme activity,inhibitor,,1 µM,remaining activity,66%
C[C@H](c1ccnc(Nc2nc3ccc(-c4cc(N(C)C)ncn4)cc3[nH]2)c1)N1CCN(C(=O)CC(F)(F)F)CC1,cell-free assay,,competition with immobilised ligand,0.1 µM,remaining binding,100%
CC(C)(O)[C@H]1CC[C@H](Nc2ccc3ncc(-c4cccc(C(F)(F)F)c4)n3n2)CC1,enzyme activity,inhibitor,,1 µM,remaining activity,97.7%
Cc1ccc(C(=O)Nc2ccc(CN3CCN(C)CC3)c(C(F)(F)F)c2)cc1C#Cc1cnc2cccnn12,enzyme activity,inhibitor,,23.5 nM,remaining activity,83%
O=C(Nc1cnn(-c2csc(C(=O)NC3COC3)c2)c1)Nc1ccccc1Cl,enzyme activity,inhibitor,,5 µM,remaining activity,99%
COc1cc(-c2cc(-c3ccc(N4CCNCC4)cc3)cnc2C)cc(OC)c1OC,enzyme activity,inhibitor,,1 µM,inhibition,3%
Cc1sc(C(=O)NC2COC2)cc1-n1cc(NC(=O)Nc2c(F)cccc2Cl)cn1,enzyme activity,inhibitor,,10 µM,remaining activity,104%
Cc1ccc(C(=O)NCc2ccsc2)cc1C#Cc1cn(C(C)C)c2ncnc(N)c12,enzyme activity,inhibitor,,1 µM,activity vs control,111%
Cn1cnc(Br)c1C1=CN(c2ncnc3[nH]cnc23)CCS1,enzyme activity,inhibitor,radiometric,50 nM,inhibition,18.7%
C[C@@H]1CN(c2cc(-c3nn(C)c4ccc(OC5(C)CC5)cc34)ncn2)C[C@H](C)O1,cell-free assay,,competition with immobilised ligand,1 µM,remaining binding,100%
CN1CC(Oc2cnc(C#N)cc2-c2ccn3nc(NC(=O)C4CC4)cc3c2)C1,enzyme activity,inhibitor,,1 µM,inhibition,-10%
